Mdm2 ligase inh: MDM2-luciferase reporter signal enhancers, primary screen, MDM2 E3 ligase inhibitor project, cell-based, luminescence, 1536-well | cell-based MDM2 ubiquitination luciferase reporter, 2 h; 0 = plate control, 100 = twice control, blank-subtracted | AID 1230, 2008 | signal enhancement, % at 5 µM | 0.11% of 210,000 active | E3 ubiquitin-protein ligase Mdm2 (Homo sapiens), Q00987;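 active = signal enhancement of 30% or more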;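 note: luminescence tracks abundance of the self-degrading MDM2-luciferase fusion protein; higher signal means inhibition of MDM2 E3 ligase activity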
Target sequence (Q00987 whole entry, looked up, the tested form may be a part): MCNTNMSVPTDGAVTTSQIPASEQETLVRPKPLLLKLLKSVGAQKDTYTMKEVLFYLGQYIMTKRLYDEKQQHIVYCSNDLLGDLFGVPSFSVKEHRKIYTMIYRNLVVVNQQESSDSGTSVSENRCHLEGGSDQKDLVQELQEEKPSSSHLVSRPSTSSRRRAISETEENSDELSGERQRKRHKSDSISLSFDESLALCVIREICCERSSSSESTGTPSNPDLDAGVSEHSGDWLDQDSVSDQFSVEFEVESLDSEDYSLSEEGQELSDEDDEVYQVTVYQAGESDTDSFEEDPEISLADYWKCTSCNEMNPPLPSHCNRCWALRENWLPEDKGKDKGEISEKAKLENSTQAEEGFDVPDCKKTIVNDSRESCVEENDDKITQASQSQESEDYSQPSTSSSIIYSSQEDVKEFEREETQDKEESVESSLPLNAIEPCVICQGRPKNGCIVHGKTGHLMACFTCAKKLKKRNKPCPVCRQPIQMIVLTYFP
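Material: Stable MDM2–luciferase fusion reporter cells | Amount: 2000 cells seeded into each well | Dosing: One concentration, 5 µM, with 0.2% DMSO | Incubation: 4 h cell settling then 2 h compound exposure, 37 °C | Measured by: Luciferase luminescence | Read-out basis: % enhancement relative to plate controls after blank subtraction | Benchmarks: Control and blank well means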
S1P4 ag: S1P4 receptor agonists, primary screen, cell-based. 0.35% of 220,000 active. S1P4-expressing cell line, agonist reporter assay. activation, % at 4.98 µM. AID 1509, 2009. Sphingosine 1-phosphate receptor 4 (Homo sapiens), O95977; in the data active = activation above about 11%
Dynein transport: inhibitors of GR-EGFP nuclear translocation, primary screen, dynein cargo transport inhibitor project, imaging, high-content, 3617.4 mouse cells; 0.47% of 220,000 active; test concentration mostly 20 µM; stimulated with dexamethasone, 1 µM; hits give low values; z-score, hits read low;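 active = plate z-score of nuclear minus cytoplasmic receptor signal below a set negative limit, without overly bright fluorescence or cell loss, cut at about -3.5 in these data, passing the limit was not always enough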;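 note: z-score of nuclear minus cytoplasmic ring GR-EGFP intensity difference per well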
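Buffer or medium – tet-free medium with charcoal-stripped serum · Signal – automated 10x imaging of fixed Hoechst-stained cells · Also added – dexamethasone agonist, 1.0 µM final, for 30 min · Incubation – induction 48 h, compound 1 h, agonist 30 min · Read-out – GR-EGFP nuclear translocation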
S1P4 antagonist: S1P4 receptor antagonists, primary screen, cell-based; S1P4-expressing cells, antagonist mode, reporter read-out; inhibition, % at 4.98 µM; 0.26% of 220,000 active; AID 1510, 2009; in the data active = inhibition above about 29%
Hsp70 act: Hsp70 transcriptional activators, primary screen, cell-based, HeLa, Hsp70 promoter luciferase, luminescence, 10 µM; HeLa Hsp70 promoter luciferase reporter; scaled: vehicle 0, proteasome-inhibitor control 100%; activation, % at 10 µM; 0.04% of 200,000 active;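 active = activation above the mean across all tested compounds plus 3 SD, cutoff set per campaign, cut at about 5.5% in these data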
S1P3 antag: S1P3 receptor antagonists, primary screen, cell-based; CHO S1P3 NFAT-BLA reporter, FRET fluorescence, antagonist mode; Sphingosine 1-phosphate receptor 3 (Homo sapiens), Q99500; 0.27% of 170,000 active; inhibition, % at 4.98 µM;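 active = inhibition above the plate cutoff, the mean inhibition of test wells on that plate plus 3 SD, cut at about 28% in these data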;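 note: cells challenged with S1P at its EC80 of 0.8 µM; blue over green emission ratio from cleaved BLA substrate after 4 h stimulation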
Dynein inh conf: dynein cargo transport inhibitors, GR-EGFP translocation, confirmation, imaging, high-content imaging, GR-EGFP cells; 3617.4 GR-EGFP nuclear translocation imaging, dexamethasone-induced; 69% of 1,000 active; shares compounds with Dynein transport; calls only at 20 µM; AID 463116, 2010;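 active = inhibition of receptor movement into the nucleus at or above a set limit in both runs, with normal cell brightness and cell count; inconclusive = limit reached in only one run, brightness and count normal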;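 note: dexamethasone at 1 µM final in well for 30 min; nuclear minus cytoplasmic GR-EGFP mean intensity difference in channel 2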
Of the large screens only hits and unclear results are named; the others gave an inactive call (follow-up assays come after a bar, where shown). The list is not random: actives were taken first. Their share in the collection is about 1.3%.

Cc1ncc(CCl)c2c1OC(C)(C)OC2	Dynein transport -4.4 (no result: S1P3 antag) | Dynein inh conf inactive
CCOC(=O)c1ccccc1OC(=O)CS(=O)c1ccccc1[N+](=O)[O-] (stereo not given)	none
CCOC(=O)C1=C(Cc2ccc(OC)cc2)C(=O)c2ccccc2C1=O	none (no result: S1P3 antag) | Dynein inh conf active
CCOC(=O)CC1C(=O)NCCN1c1nc2ccc(C)cn2c(=O)c1/C=C1\SC(=S)N(C(C)CC)C1=O (stereo not given)	none (no result: Hsp70 act) | Dynein inh conf active
Cc1cc(-c2nc3ncccc3o2)ccc1NC(=S)NC(=O)c1ccco1	none
CCOC(=O)CS(=O)(=O)c1ccccc1	none (no result: S1P3 antag)
CC(=O)C1=C(O)C(=O)N(C)C1c1ccccc1[N+](=O)[O-] (stereo not given)	none (no result: Hsp70 act)
CCSc1nnc(-c2sc3nnc(-c4ccccc4)c(-c4ccccc4)c3c2N)o1	none (no result: S1P3 antag) | Dynein inh conf inactive
O=S1(=O)CC(O)C(N(CCO)C(=S)Nc2ccccc2)C1 (stereo not given)	none (no result: Hsp70 act)
O=C1C2C3C=CC(CO)(O3)C2C(=O)N1c1ccc(-c2ccccc2)cc1 (stereo not given)	Dynein transport -4.4 (no result: Mdm2 ligase inh, S1P3 antag) | Dynein inh conf active
CN(C)CC(C(=O)c1ccccc1)c1ccccc1 (stereo not given)	Dynein transport -3.7 | Dynein inh conf active
CCCC(=O)c1ccc(O)cc1O	none (no result: Mdm2 ligase inh, Hsp70 act)
Fc1ccc(CNc2nc(-c3ccco3)cc(C(F)(F)F)n2)cc1	Dynein transport -4.39 (no result: S1P3 antag) | Dynein inh conf inactive
O=[N+]([O-])c1cccnc1NCCc1ccccc1	none
CCOC(=O)C1=C(C)N(c2ccccc2)C(=O)/C1=C\c1ccc(O)c(OC)c1	none (no result: Hsp70 act)
COC(=O)NC(=C(Cl)Cl)S(=O)(=O)c1ccccc1	Dynein transport -5.8 (no result: S1P3 antag) | Dynein inh conf active
COc1ccc(C(=O)O)cc1S(=O)(=O)NCCc1ccccn1	none (no result: Mdm2 ligase inh, Hsp70 act)
O=C(C1=C(O)C(=O)N(Cc2cccnc2)C1c1ccccn1)c1cccs1 (stereo not given)	none
O=C1C(Cl)=C(NS(=O)(=O)c2ccc([N+](=O)[O-])cc2)C(=O)c2ccccc21	Dynein transport -3.9 (no result: Mdm2 ligase inh, Hsp70 act) | Dynein inh conf active
CCCc1nc2oc3c(Cl)ncnc3c2c2c1CCCC2	Dynein transport -5.5 (no result: Hsp70 act) | Dynein inh conf inconclusive
CCN(CC)c1cc(C)c(C#N)c2nc3ccccc3n12	none (no result: Hsp70 act)
O=C(Nc1ccccc1)C1=C(c2ccccc2)S(=O)(=O)CCS1(=O)=O	Dynein transport -4.5, S1P4 antagonist 32 | Dynein inh conf inactive
Cc1onc(-c2c(Cl)cccc2Cl)c1-c1nc2cc(Cl)ccc2c(=O)o1	Dynein transport -4.13 (no result: Hsp70 act) | Dynein inh conf active
O=[N+]([O-])c1ccc(N/N=C/c2cn(Cc3ccc(F)cc3)c3ccccc23)nc1	none | Dynein inh conf inconclusive
O=c1cc(CN2CCc3ccccc3C2)nc2sccn12	none
COc1ccc(C(=O)c2ccc(N(C)C)cc2)c(OC)c1	none
O=C(CS(=O)c1ccc(C(F)(F)F)cc1[N+](=O)[O-])Oc1ccccc1 (stereo not given)	Dynein transport -3.9 (no result: S1P3 antag) | Dynein inh conf active
FC(F)(F)c1cc(-c2ccco2)nc(NCc2ccccc2)n1	none (no result: S1P3 antag)
